{
  "source": "paper PMC7029794",
  "about": "(Cancer chemotherapy and pharmacology, 2019)",
  "key": {"[1]": {"conditions": "adults at the recommended dose; cited from earlier work"}, "[2]": {"conditions": "in vivo, po, 30 mg/kg, cited from earlier work"}, "[3]": {"conditions": "CF1 mice, 5 minutes after injection, cited from earlier work"}, "[4]": {"experiment": "Ribociclib protein binding in mouse plasma", "type": "in vitro ADME", "conditions": "CD1, mouse", "in_short": "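The test compound was spiked into CD1 mouse plasma (sodium heparin) at final 500, 1000, 2500 and 5000 ng/ml. Spiked plasma was ultrafiltered through a 10 kDa cut-off device by centrifugation for 30 min at 3600 rpm, 37°C, and the filtrate was stored at −80°C. Fraction unbound was calculated as the filtrate concentration divided by the total plasma concentration.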"}, "[5]": {"type": "in vivo, CD1 nude mice", "in_short": "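Female CD1 nude mice (n=9) bearing cortical SJ-DIPGx7 allografts received a single oral 100 mg/kg dose (10 mg/ml in 0.5% methyl cellulose). Sampling used a population design with multiple samples per mouse up to 24 h: retro-orbital bleeds and terminal cardiac puncture, into heparin. Plasma was assayed by LC-MS/MS. A one-compartment model with an oral dosing compartment was fitted by nonlinear mixed-effects modelling (NONMEM).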"}, "[6]": {"experiment": "Cerebral microdialysis study in non-tumor bearing mice", "type": "in vivo, CD1 nude mice", "conditions": "100 mg/kg oral", "in_short": "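After a single oral 100 mg/kg dose, brain ECF was microdialysed with Ringer's after at least 1 h probe equilibration. Plasma was sampled at 0.08, 1.5 and 7 h (some at 24 h). ECF was corrected by in vitro probe recovery at 1 μg/mL, 37°C, 0.5 μL/min. A one-compartment plus ECF compartment model was fitted in NONMEM with plasma parameters fixed.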"}, "[7]": {"experiment": "Cerebral microdialysis study in mice bearing SJ-DIPGx7", "type": "in vivo, CD1 nude mice", "conditions": "glioma mice, 100 mg/kg oral", "in_short": "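Female CD1 nude mice with cortical allografts of 1·10^6 SJ-DIPGx7 cells (n=16); a guide cannula was implanted stereotactically into the cortex. After a single oral 100 mg/kg dose, tumor ECF was microdialysed with Ringer's after at least 1 h probe equilibration, and plasma was sampled at 0.08, 1.5 and 7 h (some at 24 h). ECF values were corrected by per-probe in vitro recovery. Data were fitted in NONMEM with plasma parameters and V3 fixed.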"}, "CDK-cyclin D1": {"test_system": "CDK-cyclin D1", "conditions": "read-out: IC50 for CDK-cyclin D1; no reference given; cited from earlier work"}, "[8]": {"conditions": "cited from earlier work"}, "[9]": {"conditions": "Full-plasma PK study, glioma mice, 100 mg/kg oral"}},
  "note": "Read-outs that look alike come from different tables or passages of the source.",
  "data": [
    {"molecule": "CCN1CCN(Cc2ccc(Nc3ncc(F)c(-c4cc(F)c5nc(C)n(C(C)C)c5c4)n3)nc2)CC1", "note": "[abemaciclib]", "values": [
      {"measurement": "plasma AUC", "setting": "[1]", "result": 5520, "unit": "ng·h/mL"},
      {"measurement": "Kp,brain", "setting": "[2]; 24 h", "result": "0.21 ± 0.04"},
      {"measurement": "Kp,uu", "setting": "[2]; 24 h", "result": "0.03 ± 0.01"},
      {"measurement": "plasma AUC", "setting": "[2]", "result": "69,300 ng/ml*hr"}
    ]},
    {"molecule": "CC(=O)c1c(C)c2cnc(Nc3ccc(N4CCNCC4)cn3)nc2n(C2CCCC2)c1=O", "note": "[palbociclib]", "values": [
      {"measurement": "Kp,uu", "setting": "[3]", "result": "0.01 ± 0.003"},
      {"measurement": "Kp,brain", "setting": "[3]; dose 0.5 μmole/kg", "result": "0.13 ± 0.04"}
    ]},
    {"molecule": "CN(C)C(=O)c1cc2cnc(Nc3ccc(N4CCNCC4)cn3)nc2n1C1CCCC1", "note": "[ribociclib, Ribociclib]", "values": [
      {"measurement": "fraction unbound at 30 min", "setting": "[4]", "result": 0.23},
      {"measurement": "half-life", "setting": "[5]; CD1 nude, mouse, plasma, po, 100 mg/kg", "result": "4.67 ± 0.64", "unit": "h"},
      {"measurement": "θCL Clearance, Estimate (%RSE)", "setting": "[5]; [9]", "result": "2.78 (1.8) L/hr/kg"},
      {"measurement": "θKa First-order absorption constant, Estimate (%RSE)", "setting": "[5]; [9]", "result": "2.75 (5.26) 1/hr"},
      {"measurement": "θVc Volume of central compartment, Estimate (%RSE)", "setting": "[5]; [9]", "result": "18.6 (3.87) L/kg"},
      {"measurement": "θCL23 Influx clearance from plasma to ECF compartment, Estimate (%RSE)", "setting": "[6]", "result": "0.124 (26.8) L/hr/kg"},
      {"measurement": "θCL32 Efflux clearance from ECF to plasma compartment, Estimate (%RSE)", "setting": "[6]", "result": "7.78 (8.81) L/hr/kg"},
      {"measurement": "AUC(0-t)", "setting": "[6]; CD1 nude, mouse, brain ECF, po, 100 mg/kg, Brain/tumor ECF AUC0–24h, n=12, brain ECF", "result": "736 ± 610", "unit": "ng·h/mL"},
      {"measurement": "AUC(0-t)", "setting": "[7]; CD1 nude, mouse, tumor ECF, po, 100 mg/kg, Brain/tumor ECF AUC0–24h, n=16, tumor ECF", "result": "433 ± 451", "unit": "ng·h/mL"},
      {"measurement": "θCL23 Influx clearance from plasma to ECF compartment, Estimate (%RSE)", "setting": "[7]", "result": "0.000000838 (24) L/hr/kg"},
      {"measurement": "θCL32 Efflux clearance from ECF to plasma compartment, Estimate (%RSE)", "setting": "[7]", "result": "0.0000808 (11.5) L/hr/kg"},
      {"measurement": "IC50", "setting": "CDK-cyclin D1", "result": 0.01, "unit": "µM"},
      {"measurement": "fraction unbound", "setting": "[8]; assumed value for phase I comparison", "result": 0.30},
      {"measurement": "unbound AUC", "setting": "[8]; phase I study, assuming a fraction unbound of 0.30", "result": "~ 6000 ng/ml*hr"}
    ]}
  ]
}
